Series [1] has as its target triheteromeric GluN1/2A/2B receptors. Conditions: read-out: glycine EC50; previously reported; ref Lotti et al., 2025; cited from earlier work.
The test system of series [2] is NMDA receptor-mediated EPSCs from CA1 pyramidal neurons. It counts as cell-based, mouse. Conditions: 3 μM compound, baseline vs following NAM application. In a few lines:
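Hippocampal slices from 3–5-week-old male and female C57BL/6J mice, perfused with aCSF at 32 °C. Whole-cell recordings from CA1 cells with Cs-based internal solution at +40 mV. Schaffer collaterals stimulated every 30 s with 10 μM NBQX and 10 μM gabazine. After 5-min baseline, test compound bath-applied at 3 μM. τW from double-exponential fit of deactivation; ratio paired t-test.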

Series [3] has as its target T1, GluN1/2A receptors (Rattus norvegicus, UniProt P35439+Q00959). Conditions: ref Lotti et al., 2025, cited from earlier work; for Kb: read-out: binding affinity KB.
The target of series [4] is T1, GluN1/2A receptors. It counts as cell-based. Conditions: for selectivity for GluN1/2A over GluN1/2B-D receptors: in 1 μM glycine; for IC50: read-out: IC50 (95% CI), […] μM glycine.
The test system of series [5] is triheteromeric GluN1/2A/2B receptors. It counts as cell-based, rat. Conditions: 100 μM glutamate; for Hill slope nH of inhibition: 1 μM glycine; for IC50: read-out: IC50 (95% CI), […] μM glycine.
The target of the next series is GluN1/2B receptors (Rattus norvegicus, UniProt P35439+Q00960). The experiment in a line: Two-electrode voltage-clamp recordings of recombinant GluN1/2B receptors. It counts as cell-based. Conditions: for Hill slope nH of inhibition: 0.3 μM glycine, 100 μM glutamate; for selectivity for GluN1/2A over GluN1/2B: glycine concentration close to respective EC50. For orientation: Two-electrode voltage clamp holds a large cell at a set potential and records current.

The target of a further series is GluN1/2C receptors (Rattus norvegicus, UniProt P35439+Q00961). In words: Two-electrode voltage-clamp recordings of recombinant GluN1/2C receptors. It counts as cell-based. The note with it: for selectivity for GluN1/2A over GluN1/2C: glycine concentration close to respective EC50.
The target of another series is GluN1/2D receptors (Rattus norvegicus, UniProt P35439+Q62645). The experiment in a line: Two-electrode voltage-clamp recordings of recombinant GluN1/2D receptors. It counts as cell-based. The note with it: for Hill slope nH of inhibition: 0.1 μM glycine, 100 μM glutamate; for selectivity for GluN1/2A over GluN1/2D: glycine concentration close to respective EC50.
The target in the next series is GluN1/2A-V529I (Rattus norvegicus, UniProt P35439+Q00959, V529I). The experiment in a line: Two-electrode voltage-clamp recordings, mutant GluN1/2A-V529I. It counts as cell-based.
Another series addresses GluN1/2A-V783F (Rattus norvegicus, UniProt P35439+Q00959, V783F). In words: Two-electrode voltage-clamp recordings, mutant GluN1/2A-V783F. It counts as cell-based. The note with it: 0.5 μM glycine; for Hill slope nH of inhibition: 300 μM glutamate; for decrease of potency compared to wild type GluN1/2A: saturating glutamate.
The next series deals with GluN1/2A-V783L (Rattus norvegicus, UniProt P35439+Q00959, V783L). The experiment in a line: Two-electrode voltage-clamp recordings, mutant GluN1/2A-V783L. It counts as cell-based. The note with it: 0.5 μM glycine; for Hill slope nH of inhibition: 300 μM glutamate; for decrease of potency compared to wild type GluN1/2A: saturating glutamate.
The target in the next series is GluN1/2A-M788I (Rattus norvegicus, UniProt P35439+Q00959, M788I). In words: Two-electrode voltage-clamp recordings, mutant GluN1/2A-M788I. It counts as cell-based.
A further series addresses GluN1/2A-M788T (Rattus norvegicus, UniProt P35439+Q00959, M788T). In words: Two-electrode voltage-clamp recordings, mutant GluN1/2A-M788T. It counts as cell-based.
In the next series the target is GluN1/2A-E789Q (Rattus norvegicus, UniProt P35439+Q00959, E789Q). In words: Two-electrode voltage-clamp recordings, mutant GluN1/2A-E789Q. It counts as cell-based.
A further series concerns the target GluN1/2A-T797S (Rattus norvegicus, UniProt P35439+Q00959, T797S). In words: Two-electrode voltage-clamp recordings, mutant GluN1/2A-T797S. It counts as cell-based.
For series [6] the following is noted: ref Volkmann et al., 2016; cited from earlier work.
Another series concerns the target GluN1/2A-Y754K (Rattus norvegicus, UniProt P35439+Q00959, Y754K). The experiment in a line: Two-electrode voltage-clamp recordings, mutant GluN1/2A-Y754K. It counts as cell-based. Conditions: 300 μM glutamate.
The target in the next series is GluN1/2A-I755F (Rattus norvegicus, UniProt P35439+Q00959, I755F). In words: Two-electrode voltage-clamp recordings, mutant GluN1/2A-I755F. It counts as cell-based.
The target of a further series is GluN1/2A-I755V (Rattus norvegicus, UniProt P35439+Q00959, I755V). In words: Two-electrode voltage-clamp recordings, mutant GluN1/2A-I755V. It counts as cell-based. The note with it: 300 μM glutamate.
The target in the next series is GluN1/2A-I755V+Y754K (Rattus norvegicus, UniProt P35439+Q00959, I755V/Y754K). In words: Two-electrode voltage-clamp recordings, mutant GluN1/2A-I755V+Y754K. It counts as cell-based. The note with it: 1 μM glycine, 300 μM glutamate.
For series [7], the target named is T1, GluN1/2A receptors. It counts as cell-based. The note with it: global non-linear regression of glycine concentration-response data.
[8] abbreviates: glycine near EC50, saturating glutamate.
[9] abbreviates: read-out: IC50 (95% CI), […] μM glycine, 300 μM glutamate.
Where [10] appears, read: read-out: IC50 (95% CI), […] μM glycine.

Like-named read-outs stand apart in the source and are kept apart here.

GluN1/2A-M788T, sequence (Q00959 23-1464 M788T, other chains not shown): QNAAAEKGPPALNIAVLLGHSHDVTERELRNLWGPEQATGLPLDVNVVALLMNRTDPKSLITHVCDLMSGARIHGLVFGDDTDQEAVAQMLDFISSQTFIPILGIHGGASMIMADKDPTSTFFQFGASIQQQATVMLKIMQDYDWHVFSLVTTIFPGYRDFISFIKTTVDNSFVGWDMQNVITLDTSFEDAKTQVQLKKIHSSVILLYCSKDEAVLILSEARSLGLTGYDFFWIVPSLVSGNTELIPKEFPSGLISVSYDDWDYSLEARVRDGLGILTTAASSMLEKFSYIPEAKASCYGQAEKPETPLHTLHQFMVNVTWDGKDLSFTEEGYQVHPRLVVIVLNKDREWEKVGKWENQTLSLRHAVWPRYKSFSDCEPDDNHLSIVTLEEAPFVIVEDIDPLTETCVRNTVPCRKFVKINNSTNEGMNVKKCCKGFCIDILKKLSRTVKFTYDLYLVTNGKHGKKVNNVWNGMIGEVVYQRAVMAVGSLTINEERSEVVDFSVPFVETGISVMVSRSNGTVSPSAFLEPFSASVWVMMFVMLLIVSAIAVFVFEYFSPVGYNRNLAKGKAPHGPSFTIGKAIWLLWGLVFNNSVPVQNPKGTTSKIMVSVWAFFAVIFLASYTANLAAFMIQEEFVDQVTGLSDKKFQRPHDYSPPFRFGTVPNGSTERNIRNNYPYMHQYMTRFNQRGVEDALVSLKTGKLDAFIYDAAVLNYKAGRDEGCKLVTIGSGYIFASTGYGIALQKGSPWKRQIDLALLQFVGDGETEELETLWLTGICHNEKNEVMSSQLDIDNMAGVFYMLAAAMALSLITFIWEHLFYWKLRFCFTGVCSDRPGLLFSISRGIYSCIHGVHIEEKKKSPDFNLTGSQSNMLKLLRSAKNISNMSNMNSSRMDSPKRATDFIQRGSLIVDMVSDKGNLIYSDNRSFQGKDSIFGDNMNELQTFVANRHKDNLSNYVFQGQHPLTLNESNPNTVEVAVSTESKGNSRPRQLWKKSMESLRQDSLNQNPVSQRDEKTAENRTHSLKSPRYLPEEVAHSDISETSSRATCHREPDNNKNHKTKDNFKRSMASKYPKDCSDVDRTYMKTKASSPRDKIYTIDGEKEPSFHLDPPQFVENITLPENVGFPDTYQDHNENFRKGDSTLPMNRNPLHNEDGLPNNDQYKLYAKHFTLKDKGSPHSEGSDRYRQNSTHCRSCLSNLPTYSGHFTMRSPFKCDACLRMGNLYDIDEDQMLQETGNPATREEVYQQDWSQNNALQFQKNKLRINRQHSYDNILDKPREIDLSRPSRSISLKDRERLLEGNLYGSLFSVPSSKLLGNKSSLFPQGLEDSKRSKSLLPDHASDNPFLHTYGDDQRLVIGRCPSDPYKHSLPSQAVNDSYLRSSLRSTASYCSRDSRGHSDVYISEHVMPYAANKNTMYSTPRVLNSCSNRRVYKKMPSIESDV
GluN1/2A-E789Q, sequence (Q00959 23-1464 E789Q, other chains not shown): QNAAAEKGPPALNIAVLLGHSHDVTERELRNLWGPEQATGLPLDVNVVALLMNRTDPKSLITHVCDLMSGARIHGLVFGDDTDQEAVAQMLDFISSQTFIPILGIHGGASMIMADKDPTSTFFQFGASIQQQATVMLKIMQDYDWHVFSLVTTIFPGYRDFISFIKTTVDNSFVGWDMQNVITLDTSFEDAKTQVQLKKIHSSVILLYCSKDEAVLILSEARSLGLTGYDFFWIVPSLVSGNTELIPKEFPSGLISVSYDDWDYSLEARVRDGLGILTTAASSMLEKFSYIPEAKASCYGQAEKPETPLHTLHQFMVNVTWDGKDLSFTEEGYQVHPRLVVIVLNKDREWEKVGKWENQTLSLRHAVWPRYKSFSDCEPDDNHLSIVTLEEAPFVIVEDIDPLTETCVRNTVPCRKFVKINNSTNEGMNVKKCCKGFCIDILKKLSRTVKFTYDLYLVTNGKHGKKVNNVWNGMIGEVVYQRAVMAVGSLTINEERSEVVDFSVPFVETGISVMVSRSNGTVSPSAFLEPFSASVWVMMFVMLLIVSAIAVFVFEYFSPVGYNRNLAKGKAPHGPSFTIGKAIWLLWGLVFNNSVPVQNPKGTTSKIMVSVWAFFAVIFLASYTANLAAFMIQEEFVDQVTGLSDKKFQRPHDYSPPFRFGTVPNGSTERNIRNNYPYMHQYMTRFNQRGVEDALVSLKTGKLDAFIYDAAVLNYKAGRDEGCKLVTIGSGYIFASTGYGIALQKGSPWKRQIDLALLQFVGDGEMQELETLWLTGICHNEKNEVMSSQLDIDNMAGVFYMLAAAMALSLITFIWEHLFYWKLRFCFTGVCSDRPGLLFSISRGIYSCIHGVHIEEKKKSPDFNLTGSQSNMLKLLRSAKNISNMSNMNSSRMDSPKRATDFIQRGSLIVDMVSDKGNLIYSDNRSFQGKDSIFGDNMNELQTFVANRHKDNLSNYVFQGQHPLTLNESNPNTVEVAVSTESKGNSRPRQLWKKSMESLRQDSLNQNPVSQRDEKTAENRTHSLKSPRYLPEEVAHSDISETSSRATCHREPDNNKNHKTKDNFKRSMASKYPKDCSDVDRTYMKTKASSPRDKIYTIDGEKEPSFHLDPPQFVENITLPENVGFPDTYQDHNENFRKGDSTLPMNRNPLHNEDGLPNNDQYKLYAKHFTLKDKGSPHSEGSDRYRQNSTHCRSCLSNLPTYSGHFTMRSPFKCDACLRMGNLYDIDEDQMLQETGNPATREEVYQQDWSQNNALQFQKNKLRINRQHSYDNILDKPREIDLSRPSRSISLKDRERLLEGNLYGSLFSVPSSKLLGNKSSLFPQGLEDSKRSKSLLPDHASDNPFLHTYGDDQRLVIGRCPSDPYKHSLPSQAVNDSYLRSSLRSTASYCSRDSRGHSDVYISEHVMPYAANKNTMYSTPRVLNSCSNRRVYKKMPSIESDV
GluN1/2A-V783F, sequence (Q00959 23-1464 V783F, other chains not shown): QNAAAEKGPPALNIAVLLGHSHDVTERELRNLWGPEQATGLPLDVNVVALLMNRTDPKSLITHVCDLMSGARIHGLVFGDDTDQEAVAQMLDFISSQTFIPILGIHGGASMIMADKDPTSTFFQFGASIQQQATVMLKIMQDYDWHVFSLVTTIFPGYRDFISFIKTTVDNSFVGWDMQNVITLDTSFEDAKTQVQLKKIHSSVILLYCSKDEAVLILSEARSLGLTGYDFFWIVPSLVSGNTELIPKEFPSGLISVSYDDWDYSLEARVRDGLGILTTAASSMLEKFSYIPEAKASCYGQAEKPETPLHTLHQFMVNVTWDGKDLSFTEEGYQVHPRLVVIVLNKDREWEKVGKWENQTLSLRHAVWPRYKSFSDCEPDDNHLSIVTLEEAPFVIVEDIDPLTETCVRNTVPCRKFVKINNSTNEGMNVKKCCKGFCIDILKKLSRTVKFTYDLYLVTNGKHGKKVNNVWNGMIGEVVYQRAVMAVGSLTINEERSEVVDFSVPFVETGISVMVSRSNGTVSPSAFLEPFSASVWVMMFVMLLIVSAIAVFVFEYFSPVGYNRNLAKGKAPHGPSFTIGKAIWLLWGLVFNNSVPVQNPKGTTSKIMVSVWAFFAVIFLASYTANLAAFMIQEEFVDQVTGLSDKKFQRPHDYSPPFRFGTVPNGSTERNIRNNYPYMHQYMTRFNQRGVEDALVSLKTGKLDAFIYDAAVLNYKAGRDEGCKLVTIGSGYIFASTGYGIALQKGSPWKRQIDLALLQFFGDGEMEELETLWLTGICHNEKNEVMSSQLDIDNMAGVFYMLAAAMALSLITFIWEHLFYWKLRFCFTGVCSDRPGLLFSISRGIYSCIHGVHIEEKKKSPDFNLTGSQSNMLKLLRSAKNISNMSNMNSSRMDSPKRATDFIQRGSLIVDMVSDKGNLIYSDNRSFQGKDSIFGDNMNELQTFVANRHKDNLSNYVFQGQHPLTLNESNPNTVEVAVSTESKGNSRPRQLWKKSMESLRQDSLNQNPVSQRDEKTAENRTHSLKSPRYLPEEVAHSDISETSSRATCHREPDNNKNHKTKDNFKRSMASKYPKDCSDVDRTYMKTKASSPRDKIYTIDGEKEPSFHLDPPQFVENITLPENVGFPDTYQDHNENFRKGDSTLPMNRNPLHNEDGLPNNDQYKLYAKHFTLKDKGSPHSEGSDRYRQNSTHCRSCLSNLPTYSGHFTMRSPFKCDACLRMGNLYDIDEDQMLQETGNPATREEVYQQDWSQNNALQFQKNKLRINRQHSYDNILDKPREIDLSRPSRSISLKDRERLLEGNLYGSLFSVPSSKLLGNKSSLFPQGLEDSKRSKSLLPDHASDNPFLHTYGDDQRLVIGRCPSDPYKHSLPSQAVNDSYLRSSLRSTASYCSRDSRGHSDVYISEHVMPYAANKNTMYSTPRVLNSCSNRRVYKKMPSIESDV

`NCC(=O)O` [Glycine]: the concentration giving a half-maximal response (EC50) (as a rule, the concentration giving half of the maximal effect) in series [1] is 0.99 µM.

As to `Cc1ncc(CNC(=O)c2cnc(CNS(=O)(=O)c3ccc(F)c(Cl)c3)cn2)s1` [MPX-004], the “effect on EPSC decay times (weighted deactivation time constant τW)” value in [2] is “increases EPSC decay times”. At GluN1/2A receptors [3], the Kb is 0.0093 µM and the “negative allosteric interaction constant α” value is recorded as 0.0018.

Turning to `O=C(NNC(=O)c1ccc(CNS(=O)(=O)c2ccc(F)c(Cl)c2)cc1)c1ccccc1` [TCN-201], the “Hill slope nH of inhibition” value came out at 1.2 on GluN1/2A receptors [4] (1 μM glycine, 100 μM glutamate); 1.2 in series [5]; 1.6 at GluN1/2B receptors; 1.9 on GluN1/2D receptors; 1.5 on GluN1/2A-V529I (1 μM glycine, 300 μM glutamate); 1.1 at GluN1/2A-V783F. Also, the “Hill slope nH of inhibition” value on GluN1/2A-V783L came to 1.1; on GluN1/2A-M788I (1 μM glycine, 300 μM glutamate), 1.3; on GluN1/2A-M788T (0.3 μM glycine, 300 μM glutamate), 1.4; at GluN1/2A-E789Q (1 μM glycine, 300 μM glutamate), 1.3; on GluN1/2A-T797S (1 μM glycine, 300 μM glutamate), 1.4. The “selectivity for GluN1/2A over GluN1/2B-D receptors” value at GluN1/2A receptors [4] is listed as greater than 50 fold. For the same compound, the half-inhibitory concentration (IC50) – broadly, the point on the concentration scale where inhibition reaches its midpoint – was 0.1 µM on GluN1/2A receptors [4] (100 μM glutamate); 0.28 µM in [5]; 0.12 µM on GluN1/2A-M788I (setting [9]); 0.14 µM at GluN1/2A-M788T (read-out: IC50 (95% CI), 0.3 μM glycine, 300 μM glutamate); 0.078 µM at GluN1/2A-E789Q (setting [9]); 0.068 µM on GluN1/2A-T797S (setting [9]). In addition, the “selectivity for GluN1/2A over GluN1/2B” value on GluN1/2B receptors was 30 fold. In addition, the “selectivity for GluN1/2A over GluN1/2C” value on GluN1/2C receptors is reported as greater than 50 fold. Further, the “selectivity for GluN1/2A over GluN1/2D” value at GluN1/2D receptors is recorded as 39 fold. For the same compound, the “decrease of potency compared to wild type GluN1/2A” value at GluN1/2A-V529I (setting [8]) was 1.5 fold; at GluN1/2A-V783F, 1.9 fold; at GluN1/2A-V783L, 8.1 fold; at GluN1/2A-M788I (setting [8]), “no significant effects”; on GluN1/2A-M788T (setting [8]), “no significant effects”; at GluN1/2A-T797S (setting [8]), “no significant effects”. The “change of potency compared to wild type GluN1/2A” value on GluN1/2A-E789Q (setting [8]) is reported as “no significant effects”. Also, the Kb at GluN1/2A receptors [3] is 0.042 µM. The “negative allosteric interaction constant α” value on GluN1/2A receptors [3] is recorded as 0.0032. Further, the blood-brain barrier penetration result in [6] is listed as “lack blood-brain barrier penetration”.

`O=C(CSc1nnc(NCc2ccccc2)s1)NCC1CCCCC1` [TCN-213]: the “Hill slope nH of inhibition” value came to 1.1 on GluN1/2A receptors [4] (1 μM glycine, 10 μM glutamate); 1.1 at GluN1/2A receptors [4] (1 μM glycine, 100 μM glutamate); 1.3 at GluN1/2A receptors [4] (30 μM glycine, 300 μM glutamate); 0.9 in [5]; 1.3 at GluN1/2B receptors; 1.1 at GluN1/2C receptors (0.3 μM glycine, 100 μM glutamate). The “Hill slope nH of inhibition” value on GluN1/2D receptors turned out to be 1.5; on GluN1/2A-Y754K (1 μM glycine) it was 1.1; on GluN1/2A-I755F (1 μM glycine, 300 μM glutamate) it was 1.0; on GluN1/2A-I755V (1 μM glycine), 1.1; at GluN1/2A-I755V+Y754K, 1.0; at GluN1/2A-V783F, 1.1. Also, at GluN1/2A-V783L, the “Hill slope nH of inhibition” value was 1.1. Besides, on GluN1/2A receptors [4], the “selectivity for GluN1/2A over GluN1/2B-D receptors” value is recorded as greater than 50 fold. Moreover, the IC50 at GluN1/2A receptors [4] (10 μM glutamate) was 0.96 µM; on GluN1/2A receptors [4] (100 μM glutamate), 0.83 µM; in series [5], 4 µM; at GluN1/2A-Y754K (setting [10]), 1.2 µM; on GluN1/2A-I755F (setting [9]), 1.1 µM; at GluN1/2A-I755V (setting [10]), 1.2 µM. The “selectivity for GluN1/2A over GluN1/2B” value on GluN1/2B receptors worked out at 22 fold. Moreover, the “selectivity for GluN1/2A over GluN1/2C” value on GluN1/2C receptors is on record as 16 fold. In addition, the “selectivity for GluN1/2A over GluN1/2D” value at GluN1/2D receptors stood at 29 fold. The “reduction of potency compared to wild type GluN1/2A” value on GluN1/2A-I755F (glycine EC50 concentration, saturating glutamate) is recorded as “not significantly different”. Besides, the “decrease of potency compared to wild type GluN1/2A” value on GluN1/2A-V783F came to 2.6 fold; on GluN1/2A-V783L it was 4.8 fold. At GluN1/2A receptors [7], the “allosteric constant α” value came out at 0.043.

The values are drawn from article PMC12772459 (The Journal of general physiology, 2025).
